From ChEMBL document CHEMBL5236609, “Optimization of 1,2,4-Triazole-3-thiones toward Broad-Spectrum Metallo-β-lactamase Inhibitors Showing Potent Synergistic Activity on VIM- and NDM-1-Producing Clinical Isolates” (J Med Chem, 2022)
≈ marks a conversion by molar mass, not a printed value. Calls of active or inactive are those of the source. No cut-off for these calls is given here.

Assays:
[1] = Inhibition of bacterial VIM-4 (unknown origin) expressed in Escherichia coli EXPRESS BL21(DE3) assessed as inhibition constant by measuring rate of substrate hydrolysis by UV-visible spectrophotometry; set-up: species or system Bacteria
Outline: (§1)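 Reporter-substrate assay with purified MBL (1–70 nM final) in 50 mM HEPES pH 7.5 at 30 °C. […] Inhibitor 0.5–1000 μM final. Ki derived from the v0/vi vs [I] slope assuming competitive inhibition, or from a Dixon plot. Ki given when inhibition >70%, otherwise % inhibition at 100 μM. Triplicate.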

[2] = Inhibition of bacterial VIM-1 (unknown origin) expressed in Escherichia coli EXPRESS BL21(DE3) assessed as inhibition constant by measuring rate of substrate hydrolysis by UV-visible spectrophotometry; set-up: species or system Bacteria; outline: as §1
[3] = Inhibition of bacterial VIM-2 (unknown origin) expressed in Escherichia coli EXPRESS BL21(DE3) assessed as inhibition constant by measuring rate of substrate hydrolysis by UV-visible spectrophotometry; set-up: species or system Bacteria; outline: as §1
[4] = test system: Pseudomonas aeruginosa; assay: Antimicrobial activity against blaVIM-2-producing multidrug-resistant Pseudomonas aeruginosa VA-182/00 clinical isolate assessed as meropenem MIC at 32 ug/ml by broth microdilution method (reference value: 128 ug/ml); type: functional; details: dose 32 µg/ml
Outline: (§2)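 Inoculum was 5×10^4 CFU/well. Each inhibitor was present at a fixed 32 μg/mL, and MICs were also taken without inhibitor.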

[5] = Inhibition of bacterial NDM-1 (unknown origin) expressed in Escherichia coli EXPRESS BL21(DE3) assessed as inhibition constant by measuring rate of substrate hydrolysis by UV-visible spectrophotometry; set-up: species or system Bacteria; outline: as §1
[6] = test system: Klebsiella pneumoniae; assay: Antimicrobial activity against blaVIM-1-producing multidrug-resistant Klebsiella pneumoniae K47-25 clinical isolate assessed as meropenem MIC at 32 ug/ml by broth microdilution method (reference value: […] ug/ml); type: functional; details: dose 32 µg/ml; outline: as §2
[7] = test system: Klebsiella pneumoniae; assay: Antimicrobial activity against blaVIM-4-producing multidrug-resistant Klebsiella pneumoniae VA-416/02 clinical isolate assessed as meropenem MIC at 32 ug/ml by broth microdilution method (reference value: […] ug/ml); type: functional; details: dose 32 µg/ml; outline: as §2
[8] = test system: Escherichia coli; assay: Antimicrobial activity against blaNDM-1-producing multidrug-resistant Escherichia coli SI-004 clinical isolate assessed as meropenem MIC at 32 ug/ml by broth microdilution method (reference value: 64 ug/ml)
[9] = Inhibition of bacterial IMP-1 (unknown origin) expressed in Escherichia coli EXPRESS BL21(DE3) assessed as inhibition constant by measuring rate of substrate hydrolysis by UV-visible spectrophotometry; set-up: species or system Bacteria; outline: as §1
[10] = test system: Bacteria; assay: Inhibition of bacterial VIM-2 (unknown origin) assessed as Zn(II) content in protein at >5 uM by overnight equilibrium dialysis
Outline: (§3)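 VIM-2 or NDM-1 (3 μM final) in 50 mM HEPES pH 7.5 mixed with compound at 0–48 μM. Incubated 1 h on ice, then dialysed overnight at 4 °C against 50 mM HEPES pH 7.5. Zn(II) content measured by atomic absorption at 213.86 nm against a zinc standard curve. Each point averages three samples.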

[11] = test system: Bacteria; assay: Inhibition of bacterial NDM-1 (unknown origin) expressed in Escherichia coli EXPRESS BL21(DE3) assessed as inhibition constant by measuring rate of substrate hydrolysis at 100 uM by UV-visible spectrophotometry relative to control; outline: as §1
[12] = test system: Bacteria; assay: Inhibition of bacterial VIM-1 (unknown origin) expressed in Escherichia coli EXPRESS BL21(DE3) assessed as inhibition constant by measuring rate of substrate hydrolysis at 100 uM by UV-visible spectrophotometry relative to control; outline: as §1
[13] = test system: Bacteria; assay: Inhibition of bacterial VIM-4 (unknown origin) expressed in Escherichia coli EXPRESS BL21(DE3) assessed as inhibition constant by measuring rate of substrate hydrolysis at 100 uM by UV-visible spectrophotometry relative to control; outline: as §1
[14] = test system: Bacteria; assay: Inhibition of bacterial VIM-2 (unknown origin) expressed in Escherichia coli EXPRESS BL21(DE3) assessed as inhibition constant by measuring rate of substrate hydrolysis at 100 uM by UV-visible spectrophotometry relative to control; outline: as §1
[15] = test system: Bacteria; assay: Inhibition of bacterial IMP-1 (unknown origin) expressed in Escherichia coli EXPRESS BL21(DE3) assessed as inhibition constant by measuring rate of substrate hydrolysis at 100 uM by UV-visible spectrophotometry relative to control; outline: as §1
[16] = test system: Bacteria; assay: Inhibition of bacterial Metallo-beta-lactamase VIM-1 (unknown origin) at 100 uM relative to control; outline: as §1
[17] = Inhibition of bacterial Metallo-beta-lactamase VIM-4 (unknown origin); set-up: species or system Bacteria; outline: as §1
[18] = Inhibition of bacterial Metallo-beta-lactamase IMP-1 (unknown origin); set-up: species or system Bacteria; outline: as §1
[19] = Inhibition of bacterial Metallo-beta-lactamase VIM-1 (unknown origin); set-up: species or system Bacteria; outline: as §1
[20] = Inhibition of bacterial Metallo-beta-lactamase NDM-1 (unknown origin); set-up: species or system Bacteria; outline: as §1
[21] = Inhibition of bacterial Metallo-beta-lactamase VIM-2 (unknown origin); set-up: species or system Bacteria; outline: as §1
[22] = Cytotoxicity against human HeLa cells assessed as LDH release incubated for 24 hrs by membrane integrity assay; type: toxicity, cell-based
Outline: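 HeLa cells (20,000/well) exposed to compound up to 250 μM for 24 h at 37 °C, 5% CO2 in DMEM with 10% FBS, 4.5 mg/mL glucose and 2 mM L-glutamine. LDH release expressed as % of Triton X-100 maximum lysis; IC50 is the concentration giving 50% cytotoxicity.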

[23] = Metabolic stability in CD-1 mouse microsomes assessed as compound remaining after 40 mins LC-MS/MS analysis; type: ADME, Microsome; details: read-out: Activity
Outline: (§4)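 Mouse liver microsomes, mixed gender, at 37 °C for 40 min; propranolol control. Reports t1/2, intrinsic clearance and % intact compound remaining at 40 min.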

[24] = Metabolic stability in CD-1 mouse microsomes assessed as half life at 37 degC by LC-MS/MS analysis; type: ADME, Microsome; outline: as §4
[25] = test system: Bacteria; assay: Inhibition of bacterial Metallo-beta-lactamase NDM-1 (unknown origin) at 100 uM relative to control; outline: as §1
[26] = test system: Bacteria; assay: Inhibition of bacterial NDM-1 (unknown origin) assessed as ternary complex formation using 10 uM enzyme concentration at 50 uM by native MS analysis
Outline: (§5)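 Purified VIM-2 or NDM-1 was given 2 mM TCEP and 2 equiv ZnCl2, incubated 1 h, and dialysed overnight into 100 mM ammonium acetate pH 7.5. Enzyme at 10 μM was then incubated 5 min with 50 μM compound. Positive-mode nanoESI on an Orbitrap, scanning m/z 1000–4000. Species assigned from deconvoluted masses.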

[27] = test system: Bacteria; assay: Competitive inhibition of bacterial VIM-2 (unknown origin) assessed as Zn(II) content by at 48 uM by overnight equilibrium dialysis; outline: as §3
[28] = test system: Bacteria; assay: Inhibition of bacterial VIM-2 (unknown origin) assessed as ternary complex formation using 10 uM enzyme concentration at 50 uM by native MS analysis; outline: as §5
[29] = test system: Bacteria; assay: Competitive inhibition of bacterial NDM-1 (unknown origin) assessed as Zn(II) content at 48 uM by overnight equilibrium dialysis; outline: as §3
[30] = test system: Escherichia coli; assay: Antimicrobial activity against blaNDM-1-producing multidrug-resistant Escherichia coli SI-004 clinical isolate; type: functional
Outline: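 Broth microdilution per CLSI in cation-supplemented Mueller–Hinton broth with an inoculum of 5×10^4 CFU/well.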

[31] = test system: Pseudomonas aeruginosa; assay: Antimicrobial activity against blaVIM-2-producing multidrug-resistant Pseudomonas aeruginosa VA-182/00 clinical isolate; type: functional
[32] = target: Insulin-degrading enzyme (Homo sapiens) (UniProt P14735); assay: Inhibition of recombinant human IDE using ATTO 655-Cys-Lys-Leu-Val-Phe-Phe-Ala-Glu-Asp-Trp as substrate at 0.4 uM measured after 45 mins by fluorescence assay relative to control
Sequence of Insulin-degrading enzyme (Homo sapiens) (P14735 whole entry): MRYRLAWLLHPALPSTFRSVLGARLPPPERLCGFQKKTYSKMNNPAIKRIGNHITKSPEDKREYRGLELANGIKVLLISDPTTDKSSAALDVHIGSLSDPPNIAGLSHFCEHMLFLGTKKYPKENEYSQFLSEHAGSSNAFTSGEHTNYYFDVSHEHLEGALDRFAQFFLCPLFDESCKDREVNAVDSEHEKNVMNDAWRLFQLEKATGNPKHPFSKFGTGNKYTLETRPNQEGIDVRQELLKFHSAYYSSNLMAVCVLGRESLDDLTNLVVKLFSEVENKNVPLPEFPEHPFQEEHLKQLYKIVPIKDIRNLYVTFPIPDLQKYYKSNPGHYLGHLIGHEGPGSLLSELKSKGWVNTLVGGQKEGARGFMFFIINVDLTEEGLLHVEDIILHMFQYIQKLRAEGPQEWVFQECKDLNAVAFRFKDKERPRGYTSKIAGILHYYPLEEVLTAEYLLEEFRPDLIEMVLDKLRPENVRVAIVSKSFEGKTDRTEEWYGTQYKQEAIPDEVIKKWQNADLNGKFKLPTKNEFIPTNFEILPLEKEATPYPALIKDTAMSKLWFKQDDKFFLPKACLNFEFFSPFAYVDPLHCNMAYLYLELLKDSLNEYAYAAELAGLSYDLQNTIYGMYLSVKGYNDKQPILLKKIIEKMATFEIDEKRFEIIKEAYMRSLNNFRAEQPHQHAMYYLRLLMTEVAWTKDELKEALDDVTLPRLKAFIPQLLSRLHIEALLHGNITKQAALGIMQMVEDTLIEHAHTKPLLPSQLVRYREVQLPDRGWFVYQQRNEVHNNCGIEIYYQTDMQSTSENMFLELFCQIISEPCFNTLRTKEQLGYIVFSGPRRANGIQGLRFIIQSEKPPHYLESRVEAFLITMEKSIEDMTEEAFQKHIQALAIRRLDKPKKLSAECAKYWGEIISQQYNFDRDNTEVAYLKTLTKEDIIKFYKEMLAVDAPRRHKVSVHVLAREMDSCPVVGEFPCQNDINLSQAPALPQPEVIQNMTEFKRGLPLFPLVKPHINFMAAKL

SMILES	Ki [1] [µM]	Ki [2] [µM]	Ki [3] [µM]	MIC [4] [µg/mL]	Ki [5] [µM]	MIC [6] [µg/mL]	MIC [7] [µg/mL]	MIC [8] [µg/mL]	inhibition [15] [%]	other results
O=C(O)[C@H](CCCCn1c(-c2ccccc2)n[nH]c1=S)N(Cc1c[nH]cn1)Cc1c[nH]cn1	0.47	0.04	0.97	16	0.36	0.03	0.03	0.06		Ki [9]: 5 µM
O=C(O)[C@@H](CCCn1c(-c2ccccc2)n[nH]c1=S)N(Cc1c[nH]cn1)Cc1c[nH]cn1	0.11	0.17	0.19	8	0.014	0.03	0.03	0.06		inhibition [10]: Active; Ki [9]: 7.4 µM
O=C(O)[C@H](Cn1c(-c2ccccc2)n[nH]c1=S)N(Cc1c[nH]cn1)Cc1c[nH]cn1	0.56	0.88	1.5	16	0.04	0.03	0.03	0.06		Ki [9]: 4.2 µM
O=C(O)[C@H](CCCn1c(-c2ccccc2)n[nH]c1=S)NCc1c[nH]cn1				128		2	4	64	< 30	inhibition [11]: 35%; inhibition [12]: 53%; inhibition [13]: < 30%; inhibition [14]: < 30%
O=C(O)CCCCn1c(-c2ccccc2)n[nH]c1=S										inhibition [16]: 57%; Ki [17]: 1.13 µM; Ki [18]: Not Active; Ki [19]: 13.9 µM; Ki [20]: Not Active; Ki [21]: 2.81 µM
Cc1[nH]cnc1CN(Cc1nc[nH]c1C)[C@@H](CCCn1c(-c2ccccc2)n[nH]c1=S)C(=O)O	0.35	0.31	0.22	16	0.023	0.03	0.03	2	57	CC50 at 24 h [22]: 141 µM
CC(C)NCC(O)COc1cccc2ccccc12 (configuration not stated) [PROPRANOLOL]										remaining at 40 min [23]: 31%
CCOC(=O)[C@H](CCc1ccccc1)N[C@@H](C)C(=O)N1CCC[C@H]1C(=O)O										half-life [24]: 1.05 h
CC(C)(C)OC(=O)N[C@@H](CCCn1c(-c2ccccc2)n[nH]c1=S)C(=O)O										Ki [17]: 1.51 µM; Ki [18]: Not Active; Ki [19]: 30.8 µM; inhibition [25]: 35%; Ki [21]: 1.95 µM
O=C(Nc1ccccc1)NC(CCCn1c(-c2ccccc2)n[nH]c1=S)C(=O)O (configuration not stated)										Ki [17]: 4.14 µM; Ki [18]: Not Active; Ki [20]: Not Active; Ki [21]: 6.93 µM
O=C(O)[C@H](CCCn1c(-c2ccccc2)n[nH]c1=S)N(Cc1ccccn1)Cc1c[nH]cn1	0.56	0.95	0.64	8	0.38	0.06	0.03	0.06	< 30	CC50 at 24 h [22]: 175 µM
O=C(O)[C@H](CCCn1c(Cc2ccc3ccccc3c2)n[nH]c1=S)N(Cc1c[nH]cn1)Cc1c[nH]cn1	0.19	0.08	0.27	8	0.03	0.03	0.06	0.06		Ki [9]: 11.2 µM
O=C(O)[C@H](CCCn1c(-c2ccccc2)n[nH]c1=S)N(Cc1cncs1)Cc1cncs1	0.14	0.3	0.1	128	28	1	1	32	< 30	inhibition [26]: Active; inhibition [27]: Active; inhibition [28]: Active; inhibition [29]: Active
C[C@@H](O)[C@H]1C(=O)N2C(C(=O)O)=C(S[C@@H]3CN[C@H](C(=O)N(C)C)C3)[C@H](C)[C@H]12 [MEROPENEM]										MIC [30]: 64 µg/mL (≈ 167 µM); MIC [31]: 128 µg/mL (≈ 334 µM)
O=C(O)[C@H](CCCn1c(-c2ccccc2)n[nH]c1=S)N(Cc1cccnc1)Cc1cccnc1	0.52	2.6	0.42	128		4	1	64	< 30	inhibition [26]: Active; inhibition [11]: 67%; inhibition [27]: Active; inhibition [28]: Active; inhibition [29]: Active
O=C(C[C@H](Cc1ccc2ccccc2c1)n1cc(CNC(=O)c2ccc(F)cc2)nn1)NO										inhibition [32]: 65%
